These results are taken from ChEMBL document CHEMBL1143581, “Cationic chalcone antibiotics. Design, synthesis, and mechanism of action” (2005).

What all share (type): functional
In experiment [1] the test system is Staphylococcus aureus. Nature of the experiment: Minimum inhibitory concentration against Staphylococcus aureus ATCC 33591 (resistant to methicillin).
For experiment [2], the system named is Escherichia coli. The experiment is described as follows: Minimum inhibitory concentration against Escherichia coli ATCC 25922. The essentials:
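Broth microdilution per NCCLS in Mueller-Hinton medium, run in triplicate, with an added uninoculated compound dilution series in case of precipitation. MIC read as the lowest concentration preventing visible growth; reported values are the mean of three experiments.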

Experiment [3] has as its system Enterococcus faecium. Nature of the experiment: Minimum inhibitory concentration against Enterococcus faecium […].
Experiment [4] has as its system Enterococcus faecium. The experiment is described as follows: Minimum inhibitory concentration against Enterococcus faecium 17501 (vancomycin-resistant clinical isolate).

One may read the MIC as the lowest concentration that inhibits growth of the organism. The low end stands for a more susceptible organism, the high end for a less susceptible organism.

Molecules are shown by their SMILES. ≈ marks a conversion by molar mass, not a printed value.

In the case of `COc1ccc(C(=O)/C=C/c2cc(-c3cc(C)cc(C)c3)ccc2OCC[N+](C)(C)C)c(C[N+](C)(C)C)c1`, the minimal inhibitory concentration (MIC) in experiment [1] was 10 µM.

Turning to `COc1ccc(C(=O)/C=C/c2cc(-c3cc(C)cc(C)c3)ccc2OCCN(C)C)cc1CN(C)C`, the minimum inhibitory concentration (MIC) in experiment [2] was determined as 40 µM (≈ 19.5 µg/mL); in experiment [1], 20 µM (≈ 9.73 µg/mL); in experiment [3], 20 µM (≈ 9.73 µg/mL); in experiment [4], 20 µM (≈ 9.73 µg/mL).

With `CN(C)CCNc1cccc(C(=O)/C=C/c2ccc(-c3ccccc3)cc2N2CCN(C)CC2)c1`, the minimal inhibitory concentration (MIC) in experiment [2] was 40 µM (≈ 18.7 µg/mL); in experiment [1], 20 µM (≈ 9.37 µg/mL); in experiment [3], 40 µM (≈ 18.7 µg/mL); in experiment [4], 40 µM (≈ 18.7 µg/mL).

Regarding `Cc1cc(C)cc(-c2ccc(OCCN(C)C)c(/C=C/C(=O)c3ccccc3OCCN(C)C)c2)c1`, the MIC turned out to be 40 µM (≈ 19.5 µg/mL) in experiment [2], 10 µM (≈ 4.87 µg/mL) in experiment [1], 10 µM (≈ 4.87 µg/mL) in experiment [3] and 10 µM (≈ 4.87 µg/mL) in experiment [4].

As to `CN(C)CCNc1cccc(C(=O)/C=C/c2cc(-c3ccccc3)ccc2N2CCN(C)CC2)c1`, the MIC in experiment [2] stood at 20 µM (≈ 9.37 µg/mL); in experiment [1], 20 µM (≈ 9.37 µg/mL); in experiment [3] it was 40 µM (≈ 18.7 µg/mL); in experiment [4], 20 µM (≈ 9.37 µg/mL).

`CN(C)CCNc1ccc(C(=O)/C=C/c2ccc(Cl)cc2Cl)cc1`: the MIC in experiment [1], in experiment [3] and in experiment [4] was 40 µM (≈ 14.5 µg/mL) throughout.

Take `COc1ccc(C(=O)/C=C/c2cc(-c3ccccc3OC)ccc2N2CCCN(C)CC2)c(F)c1`: the MIC is 10 µM (≈ 4.75 µg/mL) in experiment [1], 20 µM (≈ 9.49 µg/mL) in experiment [3] and 10 µM (≈ 4.75 µg/mL) in experiment [4].

Consider `CN(C)Cc1ccc(C(=O)/C=C/c2ccc(Cl)cc2Cl)cc1`, for which the MIC in experiment [1] came out at 40 µM (≈ 13.4 µg/mL); in experiment [3], 75 µM (≈ 25.1 µg/mL); in experiment [4], 40 µM (≈ 13.4 µg/mL).

As to `CN(C)CCNc1cccc(C(=O)/C=C/c2cc(-c3ccccc3)cc(N3CCN(C)CC3)c2)c1`, the minimum inhibitory concentration (MIC) came to 75 µM (≈ 35.1 µg/mL) in experiment [2], 20 µM (≈ 9.37 µg/mL) in experiment [1], 40 µM (≈ 18.7 µg/mL) in experiment [3] and 40 µM (≈ 18.7 µg/mL) in experiment [4].

Take `COc1ccc(C(=O)/C=C/c2cc(-c3ccccc3OC)ccc2OCCN(C)C)c(F)c1`: the MIC in experiment [1], in experiment [3] and in experiment [4] was 10 µM (≈ 4.5 µg/mL) throughout.

In the case of `COc1ccc(C(=O)/C=C/c2cc(-c3cccc(C(F)(F)F)c3)ccc2N2CCN(C)CC2)c(F)c1`, the MIC in experiment [1] came to 5 µM (≈ 2.49 µg/mL); in experiment [3], 10 µM (≈ 4.99 µg/mL); in experiment [4] it was 5 µM (≈ 2.49 µg/mL).

Turning to `Cc1cc(C)cc(-c2ccc(OCCN(C)C)c(/C=C/C(=O)c3cccc(NCCN(C)C)c3)c2)c1`, the MIC was determined as 20 µM (≈ 9.71 µg/mL) in experiment [2], 5 µM (≈ 2.43 µg/mL) in experiment [1], 10 µM (≈ 4.86 µg/mL) in experiment [3] and 10 µM (≈ 4.86 µg/mL) in experiment [4].

For the compound `Cc1cc(C)cc(-c2ccc(N3CCN(C)CC3)c(/C=C/C(=O)c3cccc(NCCN(C)C)c3)c2)c1`, the MIC in experiment [2] stood at 10 µM (≈ 4.97 µg/mL); in experiment [1], 5 µM (≈ 2.48 µg/mL); in experiment [3], 5 µM (≈ 2.48 µg/mL); in experiment [4], 5 µM (≈ 2.48 µg/mL).

Consider `COc1ccc(C(=O)/C=C/c2cc(-c3ccccc3)ccc2CN(C)C)c(F)c1`, for which the minimal inhibitory concentration (MIC) in experiment [1], in experiment [3] and in experiment [4] was 150 µM (≈ 58.4 µg/mL) throughout.

Consider `CN(C)CCNc1ccccc1C(=O)/C=C/c1ccc(Cl)cc1Cl`, for which the MIC in experiment [1] amounted to 40 µM (≈ 14.5 µg/mL); in experiment [3], 75 µM (≈ 27.2 µg/mL); in experiment [4], 40 µM (≈ 14.5 µg/mL).

Consider `COc1ccc(C(=O)/C=C/c2cc(-c3ccccc3C(F)(F)F)ccc2N2CCN(C)CC2)c(F)c1`, for which the figures for the MIC in experiment [1], in experiment [3] and in experiment [4] were 5 µM (≈ 2.49 µg/mL), 20 µM (≈ 9.97 µg/mL) and 10 µM (≈ 4.99 µg/mL), respectively.

Take `COc1ccc(C(=O)/C=C/c2cc(-c3cccnc3)ccc2N2CCN(C)CC2)c(F)c1`: the MIC in experiment [1], in experiment [3] and in experiment [4] was 75 µM (≈ 32.4 µg/mL) each time.

For `COc1ccc(C(=O)/C=C/c2cc(-c3cc(C)cc(C)c3)ccc2OCCN(C)C)c(F)c1`, the minimum inhibitory concentration (MIC) in experiment [1], in experiment [3] and in experiment [4] was 5 µM (≈ 2.24 µg/mL) throughout.

As to `CCCCN(CCCC)c1ccc(/C=C/C(=O)c2ccc(NCCN(C)C)cc2)cc1`, the MIC in experiment [1], in experiment [3] and in experiment [4] was 10 µM (≈ 4.22 µg/mL) throughout.

For the compound `CN(C)CCNc1ccc(C(=O)/C=C/c2ccc(Cl)cc2)cc1`, the MIC in experiment [1], in experiment [3] and in experiment [4] was 75 µM (≈ 24.7 µg/mL) throughout.

Consider `COc1ccc(C(=O)/C=C/c2cc(C)ccc2OCCN(C)C)c(F)c1`, for which the results for the MIC in experiment [1], in experiment [3] and in experiment [4] were 75 µM (≈ 26.8 µg/mL), 150 µM (≈ 53.6 µg/mL) and 150 µM (≈ 53.6 µg/mL), respectively.

Take `CN(C)CCNc1ccc(C(=O)/C=C/c2ccc(Oc3ccccc3)cc2)cc1`: the MIC in experiment [1] worked out at 20 µM (≈ 7.73 µg/mL); in experiment [3] it was 5 µM (≈ 1.93 µg/mL); in experiment [4], 20 µM (≈ 7.73 µg/mL).

On to `COc1ccc(C(=O)/C=C/c2cc(-c3ccccc3OC)ccc2N2CC[N+](C)(C)CC2)c(F)c1`, for which the minimum inhibitory concentration (MIC) in experiment [1] was 10 µM.

As for `Cc1cc(C)cc(-c2ccc(OCCN(C)C)c(/C=C/C(=O)c3ccccc3CN(C)C)c2)c1`, the MIC in experiment [2] is 75 µM (≈ 34.2 µg/mL); in experiment [1], 10 µM (≈ 4.57 µg/mL); in experiment [3], 5 µM (≈ 2.28 µg/mL); in experiment [4] it was 10 µM (≈ 4.57 µg/mL).

In the case of `Cc1cc(C)cc(-c2ccc(OCCN(C)C)c(/C=C/C(=O)c3cccc(CN(C)C)c3)c2)c1`, the MIC in experiment [2] came out at 40 µM (≈ 18.3 µg/mL); in experiment [1], 10 µM (≈ 4.57 µg/mL); in experiment [3], 10 µM (≈ 4.57 µg/mL); in experiment [4], 10 µM (≈ 4.57 µg/mL).

Regarding `Cc1cc(C)cc(-c2ccc(OCCN(C)C)c(/C=C/C(=O)c3ccccc3NCCN(C)C)c2)c1`, the MIC in experiment [2], in experiment [1], in experiment [3] and in experiment [4] was 10 µM (≈ 4.86 µg/mL) throughout.

Take `Cc1cc(C)cc(-c2ccc(OCCN(C)C)c(/C=C/C(=O)c3cccc(OCCN(C)C)c3)c2)c1`: the MIC in experiment [2] was 20 µM (≈ 9.73 µg/mL); in experiment [1] it was 5 µM (≈ 2.43 µg/mL); in experiment [3], 10 µM (≈ 4.87 µg/mL); in experiment [4], 10 µM (≈ 4.87 µg/mL).

Consider `Cc1cc(C)cc(-c2ccc(OCCN(C)C)c(/C=C/C(=O)c3ccc(NCCN(C)C)cc3)c2)c1`, for which the MIC was 20 µM (≈ 9.71 µg/mL) in experiment [2], 10 µM (≈ 4.86 µg/mL) in experiment [1], 20 µM (≈ 9.71 µg/mL) in experiment [3] and 10 µM (≈ 4.86 µg/mL) in experiment [4].

As to `CN(C)CCNc1cccc(C(=O)/C=C/c2ccc(Cl)cc2Cl)c1`, the MIC in experiment [1], in experiment [3] and in experiment [4] was 40 µM (≈ 14.5 µg/mL) throughout.

As for `COc1ccc(C(=O)/C=C/c2ccccc2OCCN(C)C)c(F)c1`, the MIC in experiment [1], in experiment [3] and in experiment [4] was 300 µM (≈ 103 µg/mL) throughout.

Consider `C[N+](C)(C)CCOc1ccc(C(=O)/C=C/c2ccc(Cl)cc2Cl)cc1`, for which the MIC in experiment [1] stood at 40 µM.

Take `COc1ccc(C(=O)/C=C/c2cc(C(C)(C)C)ccc2OCCN(C)C)c(F)c1`: the MIC in experiment [1] came out at 10 µM (≈ 4 µg/mL); in experiment [3], 20 µM (≈ 7.99 µg/mL); in experiment [4], 20 µM (≈ 7.99 µg/mL).

For `Cc1cc(C)cc(-c2ccc(OCCN(C)C)c(/C=C/C(=O)c3ccc(OCCN(C)C)cc3)c2)c1`, the MIC was 40 µM (≈ 19.5 µg/mL) in experiment [2], 10 µM (≈ 4.87 µg/mL) in experiment [1], 20 µM (≈ 9.73 µg/mL) in experiment [3] and 10 µM (≈ 4.87 µg/mL) in experiment [4].

Turning to `CN(C)CCNc1ccc(/C=C/C(=O)c2ccc(Oc3ccccc3)cc2)cc1`, the MIC is 20 µM (≈ 7.73 µg/mL) in experiment [1], 10 µM (≈ 3.86 µg/mL) in experiment [3] and 20 µM (≈ 7.73 µg/mL) in experiment [4].

For the compound `COc1ccc(C(=O)/C=C/c2cc(-c3ccccc3)ccc2OCCN(C)C)c(F)c1`, the MIC turned out to be 5 µM (≈ 2.1 µg/mL) in experiment [1], 10 µM (≈ 4.19 µg/mL) in experiment [3] and 10 µM (≈ 4.19 µg/mL) in experiment [4].

Take `CN(C)CCNc1ccc(C(=O)/C=C/c2cccc(Oc3ccccc3)c2)cc1`: the MIC worked out at 20 µM (≈ 7.73 µg/mL) in experiment [1], 5 µM (≈ 1.93 µg/mL) in experiment [3] and 20 µM (≈ 7.73 µg/mL) in experiment [4].
